Experimental data from different studies.
Cell line: MDA-MB-231
Effect on: cell growth or viability

For `Nc1cc(Cl)c(Cl)cc1N`, the IC50 was 150 µM (72 h).
With `N.N.O=C([O-])C1(C(=O)[O-])CCC1.[Pt+2]` the IC50 was 33 µM (MTT; 96 h).
For `CC1=CC(=O)c2c(O)cccc2C1=O`, the IC50 was 4.4 µM (MTT; 24 h).
`Nc1cc(Br)c(Br)cc1N` gave an IC50 of 60 µM (72 h).
The IC50 of `N[C@@H](Cc1ccc(N(CCCl)CCCl)cc1)C(=O)O` is reported as > 50 µM (CCK-8; 48 h).
`CO[C@]1([C@@H]2CSC(=O)N2C)C[C@H]2C[C@@H](CC[C@H](C)/C=C\C=C\CC/C(C)=C\C(=O)O2)O1` gave an IC50 of 19.9 µM (MTT; 72 h).
`Cc1coc2c1c(=O)oc1c3ccccc3ccc21` has an IC50 of 10.3 µg/mL (SRB; 72 h).
The IC50 of `C/C1=C/C(=O)O[C@@H]2C[C@@H](CC[C@H](C)/C=C\C=C\CC1)O[C@@](O)([C@@H]1CSC(=O)N1CO)C2` is reported as 2.99 µM (MTT; 72 h).
`N.N.[Cl][Pt][Cl]` gave an IC50 of 68.4 µM (24 h).
`CC(C)=CCc1c(O)cc2oc3cc(O)c(O)c(CC=C(C)C)c3c(=O)c2c1O` gave an IC50 of 16.4 µM (48 h).
`CO[C@]1([C@@H]2CSC(=O)N2Cc2ccccc2)C[C@H]2C[C@@H](CC[C@H](C)/C=C\C=C\CC/C(C)=C\C(=O)O2)O1` has an IC50 of 6.82 µM (MTT; 72 h).
With `COc1ccc2c(c1)[nH]c1c(C)nccc12` the IC50 was 16.7 µM (MTT; 72 h).
